Assay results taken from ChEMBL document CHEMBL1914406, “Inhibitory effect of novel 5-O-acyl juglones on mammalian DNA polymerase activity, cancer cell growth and inflammatory response” (Bioorg Med Chem, 2011).
Blank lines part the entries; values can stand above or below the compound they belong to. The source made the active and inactive calls. The rule behind the calls is not given here.

Tests used:
[1] = species: Homo sapiens; assay: Inhibition of histidine-tagged human DNA polymerase gamma using poly(dA)/oligo(dT)18 (A/T = 2/1) and dTTP as the DNA template-primer and nucleotide substrate at 10 uM after 60 mins
In short: (§1)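 Compound in DMSO, sonicated 30 s. Premixed 0 °C, 10 min with enzyme (0.05 units) in 50 mM Tris-HCl pH 7.5, 1 mM DTT, 50% glycerol, 0.1 mM EDTA, then added to standard reaction mixture. Template-primers: poly(dA)/oligo(dT)18 (2/1) for pols, oligo(dT)18 for TdT, poly(rA)/oligo(dT)18 for HIV-1 RT, with [3H]dTTP. 60 min at 37 °C (Taq 74 °C). Activity relative to no-inhibitor control; mean ± SE of three experiments.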

[2] = species: Homo sapiens; assay: Inhibition of histidine-tagged human DNA polymerase gamma using bovine deoxyribonuclease 1-treated DNA and dNTP as the DNA template-primer and nucleotide substrate at 10 uM after 60 mins
[3] = target: T1, DNA polymerase kappa (Homo sapiens) (UniProt Q9UBT6); assay: Inhibition of C-terminal His6-tagged human DNA polymerase kappa (amino acids 1 to 560) using poly(dA)/oligo(dT)18 (A/T = 2/1) and dTTP as the DNA template-primer and nucleotide substrate at 10 uM after 60 mins
T1 sequence (whole entry): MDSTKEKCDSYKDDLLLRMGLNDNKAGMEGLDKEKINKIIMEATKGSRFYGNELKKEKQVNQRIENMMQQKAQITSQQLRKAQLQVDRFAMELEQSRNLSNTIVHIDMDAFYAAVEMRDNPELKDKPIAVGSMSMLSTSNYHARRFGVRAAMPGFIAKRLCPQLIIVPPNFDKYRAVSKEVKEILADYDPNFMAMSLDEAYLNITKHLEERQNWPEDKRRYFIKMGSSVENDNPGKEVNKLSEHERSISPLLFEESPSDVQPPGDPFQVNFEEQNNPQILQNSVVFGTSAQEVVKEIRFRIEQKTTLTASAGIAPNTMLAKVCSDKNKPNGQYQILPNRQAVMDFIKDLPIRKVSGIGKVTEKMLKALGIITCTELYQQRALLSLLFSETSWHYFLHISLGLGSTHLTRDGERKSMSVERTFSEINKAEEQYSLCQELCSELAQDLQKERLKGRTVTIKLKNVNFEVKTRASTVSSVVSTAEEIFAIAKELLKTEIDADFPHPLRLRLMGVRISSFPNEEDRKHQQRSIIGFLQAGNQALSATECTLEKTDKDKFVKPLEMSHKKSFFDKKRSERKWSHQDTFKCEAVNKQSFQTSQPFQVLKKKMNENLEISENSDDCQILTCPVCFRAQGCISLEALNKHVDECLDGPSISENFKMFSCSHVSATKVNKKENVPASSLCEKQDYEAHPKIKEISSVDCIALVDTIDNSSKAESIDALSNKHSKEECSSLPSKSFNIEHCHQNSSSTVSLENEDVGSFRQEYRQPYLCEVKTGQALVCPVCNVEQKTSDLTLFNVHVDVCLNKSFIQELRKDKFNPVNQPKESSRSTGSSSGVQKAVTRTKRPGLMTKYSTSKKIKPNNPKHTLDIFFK

[4] = target: T2, DNA polymerase lambda (Homo sapiens) (UniProt Q9UGP5); assay: Inhibition of recombinant His-tagged human DNA polymerase lambda using poly(dA)/oligo(dT)18 (A/T = 2/1) and dTTP as the DNA template-primer and nucleotide substrate at 10 uM after 60 mins; in short: as §1
T2 sequence (whole entry): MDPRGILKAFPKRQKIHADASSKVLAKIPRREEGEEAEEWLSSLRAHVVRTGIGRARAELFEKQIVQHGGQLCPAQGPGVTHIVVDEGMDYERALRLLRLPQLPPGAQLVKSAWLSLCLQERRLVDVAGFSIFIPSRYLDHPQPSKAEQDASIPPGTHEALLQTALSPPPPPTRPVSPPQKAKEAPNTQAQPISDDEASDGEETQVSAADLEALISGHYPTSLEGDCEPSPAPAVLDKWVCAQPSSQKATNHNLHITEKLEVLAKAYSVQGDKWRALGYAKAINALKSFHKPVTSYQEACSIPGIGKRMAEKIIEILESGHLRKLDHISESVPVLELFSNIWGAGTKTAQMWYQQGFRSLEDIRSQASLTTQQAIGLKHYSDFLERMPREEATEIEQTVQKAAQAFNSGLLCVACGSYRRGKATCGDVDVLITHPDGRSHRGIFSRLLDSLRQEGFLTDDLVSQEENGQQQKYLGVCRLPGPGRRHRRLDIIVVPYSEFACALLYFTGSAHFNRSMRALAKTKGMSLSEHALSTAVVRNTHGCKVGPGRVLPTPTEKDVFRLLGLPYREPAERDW

[5] = species: Bos taurus; assay: Inhibition of calf DNA polymerase alpha using poly(dA)/oligo(dT)18 (A/T = 2/1) and dTTP as the DNA template-primer and nucleotide substrate at 10 uM after 60 mins; in short: as §1
[6] = tested on: Mus musculus; assay: Antiinflammatory activity in mouse assessed as inhibition of TPA-induced mouse ear edema at 500 ug/ear administered 30 mins before TPA challenge measured after 7 hrs relative to untreated control; type: functional, organism-based
In short: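 Compound (500 µg) applied to one mouse ear; 30 min later TPA (0.5 µg) applied to both ears. Edema scored after 7 h and expressed as percentage of edema. Mean ± SE, n = 6.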

[7] = target: T2, DNA polymerase lambda (Homo sapiens); assay: Inhibition of recombinant His-tagged human DNA polymerase lambda using bovine deoxyribonuclease 1-treated DNA and dNTP as the DNA template-primer and nucleotide substrate at 10 uM after 60 mins
[8] = tested on: RAW264.7; assay: Antiinflammatory activity in mouse RAW264.7 cells assessed as inhibition of LPS-induced TNFalpha secretion at 5 uM treated 30 mins before LPS challenge measured after 24 hrs by ELISA; type: functional, cell-based
In short: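 RAW264.7 cells in MEM with 4.5 g/L glucose, 10% FCS, 5 mM L-glutamine, at 37 °C in 5% CO2. Seeded at 5 × 10⁴ cells/well and grown 24 h. Compound (final 1 and 5 µM) given 30 min before 100 ng/mL LPS. After 24 h, TNF-α in the medium measured by ELISA, relative to the no-compound value (100%). Mean ± SE, n = 4.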

[9] = tested on: HCT-116; assay: Cytotoxicity against human HCT116 cells by WST-1 assay; type: functional, cell-based
In short: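 HCT116 colon carcinoma cells (ATCC) grown in McCoy's 5A with 10% FBS, penicillin and streptomycin, 37 °C, 5% CO2. Plated at 1 × 10⁴ cells/well together with compound, which was diluted from a 10 mM DMSO stock into medium (final 0.5% DMSO). Incubated 24 h. Viability read by WST-1, expressed relative to untreated cells.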

[10] = species: Bos taurus; assay: Inhibition of calf DNA polymerase alpha using bovine deoxyribonuclease 1-treated DNA and dNTP as the DNA template-primer and nucleotide substrate at 10 uM after 60 mins
[11] = target: T1, DNA polymerase kappa (Homo sapiens); assay: Inhibition of C-terminal His6-tagged human DNA polymerase kappa (amino acids 1 to 560) using bovine deoxyribonuclease 1-treated DNA and dNTP as the DNA template-primer and nucleotide substrate at 10 uM after 60 mins
[12] = tested on: RAW264.7; assay: Cytotoxicity against mouse RAW264.7 cells at 5 uM; type: cell-based; details: raw264.7, 5 µM
[13] = Cytotoxicity against mouse RAW264.7 cells; type: cell-based; details: read-out: LD50 (the source's name)
[14] = tested on: Nucleic Acid; assay: Binding affinity to DNA assessed as thermal transition of DNA relative to control; type: nucleic-acid assay

SMILES: CCCCCC(=O)O [HEXANOATE]
- inhibition [1]: inactive
- inhibition [2]: inactive
- inhibition [3]: inactive
- inhibition [4]: inactive
- inhibition [5]: inactive
- Activity [6]: inactive
- inhibition [7]: inactive
- Activity [8]: inactive
- Activity [9]: inactive
- inhibition [10]: inactive
- inhibition [11]: inactive
- Activity [12]: Non-toxic
- CC50 [13]: > 10 µM

- inhibition [1]: Active
- inhibition [2]: Active
SMILES: CC1=CC(=O)c2ccccc2C1=O

SMILES: CC/C=C\C/C=C\C/C=C\C/C=C\C/C=C\C/C=C\CCC(=O)O [DOCONEXENT]
- inhibition [1]: inactive
- inhibition [2]: inactive
- inhibition [3]: inactive
- inhibition [4]: inactive
- inhibition [5]: inactive
- Activity [6]: inactive
- inhibition [7]: inactive
- Activity [8]: inactive
- Activity [9]: inactive
- inhibition [10]: inactive
- inhibition [11]: inactive
- Activity [12]: Non-toxic
- CC50 [13]: > 10 µM

SMILES: CCCCCC(=O)Oc1cccc2c1C(=O)C=CC2=O
- inhibition [1]: Active
- inhibition [2]: Active
- inhibition [3]: Active
- Activity [14]: inactive
- inhibition [4]: Active
- inhibition [5]: Active
- Activity [6]: Active
- inhibition [7]: Active
- inhibition [10]: Active
- inhibition [11]: Active
- Activity [12]: Non-toxic
- CC50 [13]: > 10 µM

SMILES: CCCCCCCCCCCC(=O)O [DODECANOATE]
- inhibition [1]: inactive
- inhibition [2]: inactive
- inhibition [3]: inactive
- inhibition [4]: inactive
- inhibition [5]: inactive
- Activity [6]: inactive
- inhibition [7]: inactive
- Activity [8]: inactive
- Activity [9]: inactive
- inhibition [10]: inactive
- inhibition [11]: inactive
- Activity [12]: Non-toxic
- CC50 [13]: > 10 µM

SMILES: CCCCCCCCCCCCCCCCCC(=O)O [STEARIC ACID]
- inhibition [1]: inactive
- inhibition [2]: inactive
- inhibition [3]: inactive
- inhibition [4]: inactive
- inhibition [5]: inactive
- Activity [6]: inactive
- inhibition [7]: inactive
- Activity [8]: inactive
- Activity [9]: inactive
- inhibition [10]: inactive
- inhibition [11]: inactive
- Activity [12]: Non-toxic
- CC50 [13]: > 10 µM

SMILES: CC(=O)O [ACETIC ACID]
- inhibition [1]: inactive
- inhibition [2]: inactive
- inhibition [3]: inactive
- inhibition [4]: inactive
- inhibition [5]: inactive
- Activity [6]: inactive
- inhibition [7]: inactive
- Activity [8]: inactive
- Activity [9]: inactive
- inhibition [10]: inactive
- inhibition [11]: inactive
- Activity [12]: Non-toxic
- CC50 [13]: > 10 µM

SMILES: CC/C=C\C/C=C\C/C=C\C/C=C\C/C=C\CCCC(=O)O [ICOSAPENT]
- inhibition [1]: inactive
- inhibition [2]: inactive
- inhibition [3]: inactive
- inhibition [4]: inactive
- inhibition [5]: inactive
- Activity [6]: inactive
- inhibition [7]: inactive
- Activity [8]: inactive
- Activity [9]: inactive
- inhibition [10]: inactive
- inhibition [11]: inactive
- Activity [12]: Non-toxic
- CC50 [13]: > 10 µM

SMILES: CCC(=O)O [PROPIONIC ACID]
- inhibition [1]: inactive
- inhibition [2]: inactive
- inhibition [3]: inactive
- inhibition [4]: inactive
- inhibition [5]: inactive
- Activity [6]: inactive
- inhibition [7]: inactive
- Activity [8]: inactive
- Activity [9]: inactive
- inhibition [10]: inactive
- inhibition [11]: inactive
- Activity [12]: Non-toxic
- CC50 [13]: > 10 µM

SMILES: CC/C=C\C/C=C\C/C=C\CCCCCCCC(=O)O [LINOLENIC ACID]
- inhibition [1]: inactive
- inhibition [2]: inactive
- inhibition [3]: inactive
- inhibition [4]: inactive
- inhibition [5]: inactive
- Activity [6]: inactive
- inhibition [7]: inactive
- Activity [8]: inactive
- Activity [9]: inactive
- inhibition [10]: inactive
- inhibition [11]: inactive
- Activity [12]: Non-toxic
- CC50 [13]: > 10 µM

SMILES: CCCCCCCC/C=C\CCCCCCCC(=O)O [OLEIC ACID]
- inhibition [1]: inactive
- inhibition [2]: inactive
- inhibition [3]: inactive
- inhibition [4]: inactive
- inhibition [5]: inactive
- Activity [6]: inactive
- inhibition [7]: inactive
- Activity [8]: inactive
- Activity [9]: inactive
- inhibition [10]: inactive
- inhibition [11]: inactive
- Activity [12]: Non-toxic
- CC50 [13]: > 10 µM

SMILES: CCCCC/C=C\C/C=C\CCCCCCCC(=O)O [LINOLEIC ACID]
- inhibition [1]: inactive
- inhibition [2]: inactive
- inhibition [3]: inactive
- inhibition [4]: inactive
- inhibition [5]: inactive
- Activity [6]: inactive
- inhibition [7]: inactive
- Activity [8]: inactive
- Activity [9]: inactive
- inhibition [10]: inactive
- inhibition [11]: inactive
- Activity [12]: Non-toxic
- CC50 [13]: > 10 µM
